An excerpt weighted towards active compounds, which were near 2.5% of everything screened.
OX1R antag-1: OX1R (HCRTR1) antagonists, primary screen, fluorescence, CHO/OX1R cells, Fluo-8 calcium, orexin A | Fluo-8 calcium fluorescence | inhibition, % at 5 µM | Orexin/Hypocretin receptor type 1 (Homo sapiens), O43613 | AID 434989, 2010 | 330,000 tested, 0.43% active;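 active = inhibition above its plate's threshold, mean inhibition of all tested compounds on the plate plus 3 SD, cut at about 37% in these data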;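 also: 0% = orexin A challenge wells and 100% = SB-334867-A antagonist wells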
Target sequence (O43613 whole entry, looked up): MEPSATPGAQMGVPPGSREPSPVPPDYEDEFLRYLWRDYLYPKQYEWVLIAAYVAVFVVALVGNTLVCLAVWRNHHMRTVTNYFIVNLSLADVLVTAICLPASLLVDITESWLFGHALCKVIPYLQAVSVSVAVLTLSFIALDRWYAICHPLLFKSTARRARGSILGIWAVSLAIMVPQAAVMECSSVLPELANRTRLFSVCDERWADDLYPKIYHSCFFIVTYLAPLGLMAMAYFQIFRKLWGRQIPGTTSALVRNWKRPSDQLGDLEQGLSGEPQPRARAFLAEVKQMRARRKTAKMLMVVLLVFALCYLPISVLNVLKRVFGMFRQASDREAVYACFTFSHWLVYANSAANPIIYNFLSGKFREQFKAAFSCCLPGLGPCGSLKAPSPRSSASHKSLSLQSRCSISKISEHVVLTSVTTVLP
TRPML3 agonist: human TRPML3 channel agonists, primary screen, cell-based, HEK293 TRPML3-YFP, Fluo-8 calcium fluorescence, 3 µM | Mucolipin-3 (Homo sapiens), Q8TDD5 | 100% = the carbachol control signal | activation, % at 3 µM | 220,000 tested, 0.29% active;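 active = activation above its plate's cutoff, the mean activation of the plate's test wells plus 3 SD, cut at about 12% in these data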;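 also: 0% = DMSO only wells and 100% = carbachol wells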
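Test system – HEK293 line with stable expression of human TRPML3-YFP channel · Control set – carbachol 87 µM final as high control (100%), DMSO as low control (0%) · Signal – Fluo-8 calcium dye fluorescence, ex 470-495, em 515-575 nm · Incubation – 1-h 37 °C dye load, 5-s basal, 120-s post-compound reads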
zfTRPN1 agonist: zebrafish TRPN1 channel agonists, primary screen, cell-based, HEK293, calcium fluorescence. HEK293 zebrafish TRPN1-YFP, Fluo-8 calcium fluorescence; 100% = response to 87 µM carbachol. activation, % at 3 µM. 220,000 tested, 0.18% active. AID 1424, 2008;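 active = activation above its plate's cutoff, the mean activation of test wells on that plate plus 3 SD, cut at about 19% in these data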;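 also: 0% = DMSO alone and 100% = 87 µM carbachol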
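Assay system: Zebrafish TRPN1-YFP in HEK293 cells | Incubation: Dye loading 1 h at 37 °C, then 30 min room temperature | Measured by: Kinetic Fluo-8 fluorescence, ex 470-495, em 515-575 nm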
OX1R antag-2: antagonists of human orexin 1 receptor (OX1R); Orexin/Hypocretin receptor type 1 (Homo sapiens), O43613; OX1R-expressing cells, FRET antagonist read-out; inhibition, % at 6.6 µM; 330,000 tested, 1.8% active; in the data active = inhibition mostly above about 38%, no sharp cut-off; inactive = mostly below about 40%;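 also: 0% = agonist challenge alone and 100% = reference antagonist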
CHO parental Ca: ATP-evoked calcium signal inhibitors, parental CHO, primary screen, counter-screen for OX1R antagonist project, cell-based, fluorescence, Fluo-8 calcium dye. parental CHO-K1, ATP-induced calcium, Fluo-8 fluorescence. inhibition, % at 5.6 µM. 330,000 tested, 0.63% active. AID 463079, 2010;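 active = inhibition above that plate's mean sample inhibition plus 3 SD, cut at about 26% in these data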;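 also: 0% = ATP-challenged DMSO wells and 100% = DMSO wells without ATP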
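Material: Parental CHO cells | Reagent: ATP | Compound dosing: Single nominal dose of 5.6 µM per compound | Detection: Intracellular calcium via Fluo-8 no-wash fluorescent dye | Read-out: % inhibition of ATP-induced calcium mobilization | Benchmarks: Low control ATP plus DMSO, high control DMSO only | Replicates: Singlicate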
OX1R HTRF conf: OX1R (HCRTR1) antagonists, confirmation, cell-based, HTRF. 1,800 tested, 49% active. inhibition, % at 6.6 µM. shares compounds with OX1R antag-2. OX1R-expressing cells, HTRF antagonist assay; in the data active = inhibition above about 55%;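 also: CHO cells expressing OX1R stimulated with orexin A at about EC80; 0% = agonist challenge alone and 100% = reference antagonist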
CHO-K1 HTRF cnt: signal inhibition in parental CHO-K1 cells, counter-screen for OX1R antagonist project, cell-based, HTRF; inhibition, % at 6.6 µM; shares compounds with OX1R antag-2; 1,800 tested, 48% active; HTRF counterscreen; in the data active = inhibition above about 17%;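 also: 0% = agonist challenge with vehicle and 100% = vehicle alone without agonist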
Starred values were filed as active, the others as inactive; / = not tested or not shown; + = active, no number; ! = not active in a repeat.

SMILES	OX1R antag-1	TRPML3 agonist	zfTRPN1 agonist	OX1R antag-2	CHO parental Ca	OX1R HTRF conf	CHO-K1 HTRF cnt
CCC(C)[C@H](NC(=O)N1CCC(C)CC1)C(=O)OC (stereo not given in full)	-13	1	-1	5	0	/	/
COc1ccc(CNC(=O)c2cc3c(=O)n4cccc(C)c4nc3n(CC3CCCO3)c2=N)cc1 (stereo not given)	-18	/	/	30	-18	/	/
CCCCC(=O)Nc1ccc(C(=O)NCCN2CCOCC2)cc1	-5	/	/	1	-4	/	/
O=C(NN1C(=O)c2ccc(-c3ccc4c(c3)C(=O)N(NC(=O)c3cccnc3)C4=O)cc2C1=O)c1cccnc1	-9	0	0	92*	-9	39	33*
COC(=O)c1cc(C(=O)OCC(=O)NC2CCS(=O)(=O)C2)cc([N+](=O)[O-])c1 (stereo not given)	-14	0	0	84*	-12	43	47*
COc1cc(/C=C2\OC(=O)c3c(OC)cccc32)ccc1O	-14	0	0	79*	0	58*	13
CCn1c(O)c(N=NC(=O)CNC(=O)c2ccco2)c2ccccc21	0	-1	1	46	-7	/	/
O=C(O)c1ccc(NC(=O)c2ccc3c(c2)C(=O)N(CC2CCCO2)C3=O)cc1 (stereo not given)	-16	/	/	78*	-5	34	32*
Cc1ccc(C#CC(C)(O)C(C)(C)C)cn1 (stereo not given)	12	1	1	-9	7	/	/
CCCCNC(=O)COC(=O)C1CCN(S(=O)(=O)c2ccc3c(c2)OCCO3)CC1	-15	/	/	4	-5	/	/
O=C(NCc1cccnc1)c1ccc(Cl)cc1[N+](=O)[O-]	-16	0	1	77*	-21	41	33*
CC(=O)Nc1ccc(Nc2nc(C)c([N+](=O)[O-])c(Nc3ccccc3)n2)cc1	-17	1	0	32	-13	/	/
CN(C(=O)COC(=O)/C=C/c1cccc([N+](=O)[O-])c1)C1CCS(=O)(=O)C1 (stereo not given)	-18	0	-1	90*	-11	41	43*
O=c1[nH]cnc2nc(-c3ccccc3)c(-c3ccccc3)nc12	-5	0	-1	129*	-16	34	23*
O=C(CCNS(=O)(=O)c1ccc(OC(F)(F)F)cc1)NC1CC1	-9	/	/	8	-8	/	/
CCn1nc(C)cc1-c1nnc(SCC(=O)Nc2ccccc2)n1CCCOC	-15	0	1	5	-10	/	/
O=C(O)CC1S/C(=N\N=C2\C(=O)Nc3ccccc32)N(c2ccc(O)cc2)C1=O (stereo not given)	-23	/	/	21	-13	/	/
CS(=O)(=O)c1ccc(S(=O)CC(=O)Oc2ccc(Cl)cc2)c([N+](=O)[O-])c1 (stereo not given)	-6	0	-1	116*	-10	40	38*
CC(C)(CO)Nc1ccc([N+](=O)[O-])cc1[N+](=O)[O-]	5	0	1	94*	1	34	38*
O=C(c1ccc([N+](=O)[O-])cc1[N+](=O)[O-])n1cnc2ccccc21	-5	0	1	108*	-20	44	68*
COC(=O)c1cc(S(=O)(=O)NCC2CCN(CCc3cccs3)CC2)c[nH]1	0	/	/	12	-7	/	/
CC(C)(C)c1ccc(S(=O)(=O)O/N=C2/CCCCC2c2ccc([N+](=O)[O-])cc2[N+](=O)[O-])cc1 (stereo not given)	-15	1	-1	115*	8	41	47*
C=CCOn1c(=O)c(-c2ccccc2)[n+]([O-])c2ccccc21	-29	1	1	122*	-14	35	47*
O=C(COC(=O)c1cc(-c2ccncc2)nc2ccccc12)Nc1ccc2c(c1)OCO2	-1	0	0	152*	1	35	24*
O=C(CCN1C(=O)c2cccc3cccc(c23)C1=O)NCC1CCCO1 (stereo not given)	-15	1	1	92*	10	49	40*
SMILES	OX1R antag-1	TRPML3 agonist	zfTRPN1 agonist	OX1R antag-2	CHO parental Ca	OX1R HTRF conf	CHO-K1 HTRF cnt
Oc1ccc(N=C/C=C/c2ccc(Br)cc2)cc1-c1nc2ccccc2s1	0	1	1	26	-1	/	/
Cc1nn(CC(=O)NCCC2=CCCCC2)c(C)c1[N+](=O)[O-]	-16	/	/	8	-13	/	/
Cc1ccc(/C=c2\sc3n(c2=O)CN(c2cccc(Br)c2)CN=3)o1	-7	0	0	80*	0	18	13
O=C(OC1CCOC1=O)C1CCN(S(=O)(=O)c2ccccc2)CC1 (stereo not given)	3	/	/	0	-4	/	/
O=C(CN1C(=O)S/C(=C/c2cccnc2)C1=O)N1CCOCC1	-10	0	1	112*	-5	49	72*
CCOc1ccc(NC(=O)c2nsc(Cl)c2Cl)cc1	-12	-1	-1	16	-1	/	/
CCCCn1c(N)c(N(CCOC)C(=O)c2ccc(F)c(S(=O)(=O)N3CCOCC3)c2)c(=O)[nH]c1=O	-6	/	/	12	0	/	/
Cn1nc(C(=O)Nc2ccccc2)c2c1-c1ccccc1S(=O)(=O)C2	-6	/	/	4	-4	/	/
O=C(c1ccccc1)c1ccc(OCCOCCN2CCN(Cc3ccccc3)CC2)cc1	-35	3	6	27	-9	/	/
COc1ccc(CC(=O)NCc2nnc(SCC(=O)Nc3cccc(F)c3)n2C)cc1	-8	1	-1	92*	-8	17	-12
COc1ccc(-c2oc3ccc(N4CCOCC4)cc3c2C#CCO)cc1	13	/	/	81*	-11	39	7
CCCCCn1c(=NC(C)=O)c(C#N)cc2c(=O)n3ccccc3nc21	-8	1	1	9	-9	/	/
O=C(O)COc1ccccc1/C=C1\SC(=S)N(/N=C/c2ccccc2O)C1=O	-1	1	1	98*	6	70*	46*
CCOc1ccc(NC(=S)NC(=O)c2cccnc2)c([N+](=O)[O-])c1	-25	/	/	27	-8	/	/
Cc1ccc(N=Nc2ccc(C)cc2NC(=O)Nc2ccccc2F)cc1	-9	1	0	-7	7	/	/
O=C(O)c1ccc(NC2=C(n3nnc4ccccc43)C(=O)c3ccccc3C2=O)cc1	-13	1	1	174*	6	53	56*
CCCc1nnc(N2C(=O)c3cccc4cccc(c34)C2=O)s1	-17	0	-1	103*	-2	40	37*
O=C(O)COc1c(Cl)cc(/C=C2/NC(=O)NC2=O)cc1Br	-15	0	0	88*	-9	42	37*
Nc1ccc(Nc2ccc([N+](=O)[O-])cc2[N+](=O)[O-])cc1	-15	0	0	36	0	/	/
